Results on five compounds are retold here after publication PMC10841542 (Immunology, 2023).

In assay [1] the test system is ERAP1 WT. Kind of assay: N-terminal peptide trimming, LC-MS/MS, ERAP1 WT. It counts as biochemical, human. The conditions noted are these: from 11-mer KL1, pH 7.8, 30 °C, two independent experiments.
Assay [2] addresses ERAP1 F803R (Homo sapiens, UniProt Q9NZ08, F803R/R127P). Kind of assay: N-terminal peptide trimming, LC-MS/MS, F803R. The format is biochemical. The following applies: from 11-mer KL1, pH 7.8, 30 °C, two independent experiments.
Assay [3] addresses T1, ERAP1 V737R (Homo sapiens, UniProt Q9NZ08, V737R). In words: Steady-state kinetics of L-AMC hydrolysis ± 7-mer peptide activator, V737R. It counts as biochemical. The conditions noted are these: pH 8.0, 27 °C; for allosteric activation in steady state kinetics: 100 μM peptide, 0–2,000 μM L-AMC. The gist of the method: (§1)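 Steady-state kinetics used purified His6-tagged ERAP1 (allotype-1, WT or mutant) from baculovirus-infected Sf9 cells at 1.5 µg ml-1. Buffer was 50 mM Tris/HCl pH 8.0, 0.1 M NaCl at 27 °C, with L-AMC at 0–2,000 µM, with or without 100 µM 7-mer peptide. AMC release (ex 380/em 460 nm) was followed for 5 min. Initial rates from three time points (nmoles.min-1.µg-1) were curve-fitted for Vmax, K1/2 and Hill coefficient. Comparisons used Brown-Forsyth one-way ANOVA with Tukey's test.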

Assay [4] relates to ERAP1 WT. Kind of assay: Simple activation assay. It counts as biochemical, human. The following applies: 100 μM L-AMC, pH 8.0, 25 °C, 5 min; for activation of L-AMC hydrolysis over basal level: 100 μM peptide. The gist of the method: (§2)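 ERAP1 enzyme: allotype-1, WT or point mutant, with a C-terminal His6 tag. It was expressed in Sf9 cells by baculovirus and purified by Ni-NTA and gel filtration. Assay: 1.5 µg ml-1 enzyme in 50 mM Tris/HCl pH 8.0, 0.1 M NaCl at 25 °C, with or without 100 µM 7-mer peptide activator. Hydrolysis of 100 µM L-AMC was followed for 5 min by AMC fluorescence (ex 380/em 460 nm), calibrated with AMC standards.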

The target of assay [5] is T2, ERAP1 I681R (Homo sapiens, UniProt Q9NZ08, I681R). In words: Simple activation assay. It counts as biochemical. The following applies: 100 μM L-AMC, pH 8.0, 25 °C, 5 min. Put shortly: as §2
Assay [6] concerns the target T3, ERAP1 L733R (Homo sapiens, UniProt Q9NZ08, L733R). Kind of assay: Simple activation assay. The format is biochemical. The conditions noted are these: 100 μM L-AMC, pH 8.0, 25 °C, 5 min. Put shortly: as §2
Assay [7] deals with ERAP1 L734R. Kind of assay: Simple activation assay. It counts as biochemical, human. The following applies: 100 μM L-AMC, pH 8.0, 25 °C, 5 min. Put shortly:
as §2

In assay [8] the target is T1, ERAP1 V737R. In words: Simple activation assay. The conditions noted are these: 100 μM L-AMC, pH 8.0, 25 °C, 5 min. The format is biochemical. Put shortly:
as §2

In assay [9] the test system is ERAP1 F803R. In words: Simple activation assay. The format is biochemical, human. The following applies: 100 μM L-AMC, pH 8.0, 25 °C, 5 min; for activation of L-AMC hydrolysis over basal level: 100 μM peptide. The gist of the method: as §2
Assay [10] deals with ERAP1 WT and variants. It counts as biochemical, human. The conditions noted are these: 100 μM peptide; most enzyme variants; 0–2,000 μM L-AMC; pH 8.0; 27 °C. Put shortly:
as §1

Assay [11] deals with ERAP1. The conditions noted are these: cited from earlier work.
For assay [12], the system named is ERAP1 WT. Kind of assay: Steady-state kinetics of L-AMC hydrolysis ± 7-mer peptide activator, ERAP1 WT. It counts as biochemical, human. The conditions noted are these: pH 8.0, 27 °C. Put shortly:
as §1

For assay [13], the target named is T2, ERAP1 I681R. In words: Steady-state kinetics of L-AMC hydrolysis ± 7-mer peptide activator, I681R. The format is biochemical. The following applies: pH 8.0, 27 °C. The gist of the method:
as §1

The target of assay [14] is T3, ERAP1 L733R. In words: Steady-state kinetics of L-AMC hydrolysis ± 7-mer peptide activator, L733R. The conditions noted are these: pH 8.0, 27 °C. It counts as biochemical. Put shortly: as §1
The subject of assay [15] is ERAP1 L734R. In words: Steady-state kinetics of L-AMC hydrolysis ± 7-mer peptide activator, L734R. It counts as biochemical, human. The following applies: pH 8.0, 27 °C. Put shortly: as §1
In assay [16] the target is T4, ERAP1 F803R (Homo sapiens, UniProt Q9NZ08, F803R). In words: Steady-state kinetics of L-AMC hydrolysis ± 7-mer peptide activator, F803R. The conditions noted are these: pH 8.0, 27 °C. It counts as biochemical. The gist of the method: as §1
Assay [17] has as its system ERAP1 WT. Kind of assay: Allosteric activation of L-AMC hydrolysis, varying peptide effector, ERAP1 WT. It counts as biochemical, human. The following applies: 0–2,000 μM peptide, 100 μM L-AMC, 27 °C, three independent repeats. Put shortly: (§3)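 Recombinant human ERAP1 (allotype-1, WT or Arg point mutant) carrying a C-terminal His6 tag, expressed in baculovirus-infected Sf9 cells and purified by Ni-NTA then gel filtration (full-length peak). 1.5 µg/ml enzyme with 100 µM L-AMC and 7-mer peptide activator varied 0–2,000 µM, in 50 mM Tris/HCl pH 8.0, 0.1 M NaCl, 27 °C, 5 min. AMC fluorescence read at ex 380/em 460 nm against AMC standards. Vmax and AC50 fitted to Michaelis-Menten.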

Assay [18] concerns the target T2, ERAP1 I681R. Kind of assay: Allosteric activation of L-AMC hydrolysis, varying peptide effector, I681R. The conditions noted are these: 0–2,000 μM peptide, 100 μM L-AMC, 27 °C, three independent repeats. The format is biochemical. Put shortly:
as §3

Assay [19] concerns the target T3, ERAP1 L733R. In words: Allosteric activation of L-AMC hydrolysis, varying peptide effector, L733R. The following applies: 0–2,000 μM peptide, 100 μM L-AMC, 27 °C, three independent repeats. The format is biochemical. Put shortly:
as §3

Assay [20] deals with ERAP1 L734R (Homo sapiens, UniProt Q9NZ08, L734R). In words: Allosteric activation of L-AMC hydrolysis, varying peptide effector, L734R. It counts as biochemical. The conditions noted are these: 0–2,000 μM peptide, 100 μM L-AMC, 27 °C, three independent repeats. Put shortly:
as §3

For assay [21], the target named is T1, ERAP1 V737R. Kind of assay: Allosteric activation of L-AMC hydrolysis, varying peptide effector, V737R. It counts as biochemical. The following applies: 0–2,000 μM peptide, 100 μM L-AMC, 27 °C, three independent repeats. Put shortly:
as §3

Assay [22] addresses T4, ERAP1 F803R. In words: Allosteric activation of L-AMC hydrolysis, varying peptide effector, F803R. The format is biochemical. The following applies: 0–2,000 μM peptide, 100 μM L-AMC, 27 °C, three independent repeats. Put shortly:
as §3

The mark [23] stands for this setting: 100 μM peptide, 0–2,000 μM L-AMC.
Where [24] appears, read: 1.5 μg/ml enzyme, 50 mM Tris/HCl pH 8.0, 0.1 M NaCl, 5 min.
The mark [25] stands for this setting: read-out: AC50 (half maximal activation concentration), pH 8.0.
The mark [26] stands for this setting: 100 μM peptide, relative to wildtype.
[27] abbreviates: no peptide activator, three independent repeats.

Entries after “also recorded” stand apart in the source; their conditions may differ.

T1 sequence (Q9NZ08 whole entry V737R): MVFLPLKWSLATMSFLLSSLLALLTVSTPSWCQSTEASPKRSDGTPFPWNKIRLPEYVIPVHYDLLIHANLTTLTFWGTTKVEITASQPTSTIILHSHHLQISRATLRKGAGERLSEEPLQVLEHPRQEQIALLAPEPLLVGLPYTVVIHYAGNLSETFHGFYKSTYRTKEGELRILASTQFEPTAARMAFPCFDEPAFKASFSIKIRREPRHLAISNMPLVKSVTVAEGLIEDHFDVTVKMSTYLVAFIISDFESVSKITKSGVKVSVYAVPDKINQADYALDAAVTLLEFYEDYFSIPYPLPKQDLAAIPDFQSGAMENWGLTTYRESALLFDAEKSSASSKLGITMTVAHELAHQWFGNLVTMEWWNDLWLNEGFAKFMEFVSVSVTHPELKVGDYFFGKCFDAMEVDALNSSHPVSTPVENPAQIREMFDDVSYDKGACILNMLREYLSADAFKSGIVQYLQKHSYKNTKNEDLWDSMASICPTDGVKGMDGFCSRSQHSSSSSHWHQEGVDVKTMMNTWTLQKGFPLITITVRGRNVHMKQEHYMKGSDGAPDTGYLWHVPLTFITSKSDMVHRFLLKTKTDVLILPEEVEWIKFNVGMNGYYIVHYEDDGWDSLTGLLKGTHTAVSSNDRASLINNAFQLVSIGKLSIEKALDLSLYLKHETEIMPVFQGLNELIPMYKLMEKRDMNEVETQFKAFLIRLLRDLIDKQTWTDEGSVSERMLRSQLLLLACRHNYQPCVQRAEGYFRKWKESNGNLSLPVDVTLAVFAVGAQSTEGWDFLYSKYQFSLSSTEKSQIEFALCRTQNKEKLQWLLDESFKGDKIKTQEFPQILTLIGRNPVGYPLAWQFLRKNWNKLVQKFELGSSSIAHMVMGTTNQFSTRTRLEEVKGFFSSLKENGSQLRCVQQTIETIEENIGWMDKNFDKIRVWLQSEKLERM
T4 sequence (Q9NZ08 whole entry F803R): as the sequence (Q9NZ08 whole entry V737R) above, with R737V, F803R counted along it
T3 sequence (Q9NZ08 whole entry L733R): as the sequence (Q9NZ08 whole entry V737R) above, with L733R, R737V counted along it
T2 sequence (Q9NZ08 whole entry I681R): as the sequence (Q9NZ08 whole entry V737R) above, with I681R, R737V counted along it
Sequence of ERAP1 L734R (Homo sapiens, UniProt Q9NZ08, L734R) (Q9NZ08 whole entry L734R): as the sequence (Q9NZ08 whole entry V737R) above, with L734R, R737V counted along it
Sequence of ERAP1 F803R (Homo sapiens, UniProt Q9NZ08, F803R/R127P) (Q9NZ08 whole entry R127P/F803R): as the sequence (Q9NZ08 whole entry V737R) above, with R127P, R737V, F803R counted along it

For LESIINFEKL [KL2], the “time after which the amount of 10-mer product began to decrease” value in [1] and in [2] was above 10 min throughout.
Take IINFEKE: the “allosteric activation in steady state kinetics” value in assay [3] was “significantly activated; also recorded: not a very effective activator”. Besides, the “activation of L-AMC hydrolysis over basal level” value is on record as “not activated significantly above their basal levels; also recorded: did not show significant difference from their respective basal activity” in assay [4]; “not activated significantly above their basal levels” in assay [5] (100 μM peptide); “not activated significantly above their basal levels; also recorded: did not show significant difference from their respective basal activity” in [6] (100 μM peptide); “not activated significantly above their basal levels” in assay [7] (100 μM peptide); “slight but significant activation” in [8] (100 μM peptide); “not activated significantly above their basal levels; also recorded: did not show significant difference from their respective basal activity” in [9]. In addition, the “activation of L-AMC hydrolysis above basal activity” value in assay [8] (100 μM peptide) was ~ 30%. For the same compound, the “change of sigmoidal curves, h values, or Vmax” value in [10] is “did not change much the sigmoidal curves”.
Consider QLESIINFEKL [KL1], for which the “processing by ERAP1” value in [11] is recorded as “efficiently processed by ERAP1”.
Turning to IINFEKL, the “allosteric activation in steady state kinetics” value in assay [12] (setting [23]) was “significant or dramatic increase of Vmax; also recorded: effective allosteric activator”; in assay [13] (setting [23]), “significant or dramatic increase of Vmax”; in [14] (setting [23]) it was “significant or dramatic increase of Vmax”; in assay [15] (setting [23]), “significant or dramatic increase of Vmax”; in assay [3] it was “significant or dramatic increase of Vmax”; in assay [16] (setting [23]), “significant or dramatic increase of Vmax; also recorded: effective allosteric activator”. The “Vmax of L-AMC hydrolysis, peptide activator varied” value in assay [17] (setting [24]) amounted to 241 ± 6 nmol/min/µg; in assay [18] (setting [24]) it was 175 ± 54 nmol/min/µg; in [19] (setting [24]), 211 ± 10 nmol/min/µg; in assay [20] (setting [24]), 112 ± 8 nmol/min/µg; in [21] (setting [24]) it was 62 ± 7 nmol/min/µg; in assay [22] (setting [24]), 217 ± 9 nmol/min/µg. The AC50 in [17] (setting [25]) was found to be 80 ± 10 µM; in assay [18] (setting [25]), 1460 ± 840 µM; in assay [19] (setting [25]), 440 ± 60 µM; in [20] (setting [25]) it was 580 ± 120 µM; in [21] (setting [25]), 590 ± 170 µM; in assay [22] (setting [25]), 170 ± 30 µM. The “activation of L-AMC hydrolysis over basal level” value in assay [4] is “significant increase”; in assay [8] (100 μM peptide), “lowest activity in the presence of IINFEKL peptide and with the smallest activation from its basal activity”; in assay [9], “significant increase”. Besides, the results for the “allosteric activation compared to wildtype enzyme” value in assay [5] (setting [26]), in assay [6] (setting [26]) and in assay [7] (setting [26]) were “about 75%”, around 50% and around 55%, respectively.
For `Cc1cc(=O)oc2cc(NC(=O)[C@@H](N)CC(C)C)ccc12` [L-AMC, leucine-7-amido-4-methyl-coumarin, reference compound], the “Hill coef. (h)” value was 2.6 in assay [12] (setting [27]); 1.8 in assay [13] (setting [27]); 1.5 in [14] (setting [27]); 1.3 in assay [15] (setting [27]); 1.9 in assay [3] (setting [27]). Besides, the “K1/2 (half-Vmax concentration of L-AMC)” value amounted to 0.38 ± 0.05 mM in assay [12] (setting [27]); 0.23 ± 0.04 mM in assay [13] (setting [27]); 0.19 ± 0.03 mM in assay [14] (setting [27]); 0.33 ± 0.09 mM in assay [15] (setting [27]); 0.52 ± 0.09 mM in assay [3] (setting [27]); 0.39 ± 0.06 mM in assay [16] (setting [27]). Besides, the “basal L-AMC hydrolysis” value was “low but detectable basal level” in [4] (no peptide); “low but detectable basal level; also recorded: higher than the other mutant enzymes and the WT enzyme” in assay [5] (no peptide); “low but detectable basal level” in assay [6] (no peptide); “low but detectable basal level; also recorded: higher than the other mutant enzymes and the WT enzyme” in [7] (no peptide); “low but detectable basal level” in assay [8] (no peptide); “low but detectable basal level” in assay [9] (no peptide).
